The species named for assay [1] is Oryctolagus cuniculus. As to the kind of experiment: (§1) Antagonist activity at voltage dependent L-type calcium channel in New Zealand white rabbit sigmoid colon circular smooth muscle strip assessed as relaxation response relative to papaverine. It counts as functional.
The species named for assay [2] is Oryctolagus cuniculus. The experiment in a line: (§2) Antagonist activity at voltage dependent L-type calcium channel in New Zealand white rabbit sigmoid colon circular smooth muscle strip assessed as relaxation response. The class given is functional. Summed up:
(§3)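 Strips held at 1 g basal tension and equilibrated 60 min in Ca2+-free KHS, with the solution changed every 15 min. Strips were then placed in Ca2+-free, 80 mM K+ solution and contracted by cumulative Ca2+ (2.5, 5, 10 mM). At the contraction plateau, compounds were added cumulatively (10^-8–10^-4 M). Emax and pD2 (−log EC50) were derived from concentration–relaxation curves, n = 6.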

Assay [3] can be described thus: as §1. The class given is functional. The conditions noted are these: Oryctolagus cuniculus.
A short description of assay [4]: as §2. It counts as functional, Oryctolagus cuniculus. Summed up: as §3
The nature of assay [5]: (§4) Antagonist activity at voltage dependent L-type calcium channel in New Zealand white rabbit sigmoid colon circular smooth muscle strip assessed as induction of relaxation response in presence of Ca2+-activated potassium channel blocker tetraethylammonium. It counts as functional, Oryctolagus cuniculus. Details: scale not given: the % may be the effect or the level left.
Assay [6] is filed under the species Oryctolagus cuniculus. The assay is described as §4. The class given is functional.

Each structure is given as a SMILES string. Activity calls are given as the source filed them. No cut-off for these calls is given here.

On to `C=CCOC(=O)C1=C(C)NC2=C(C(=O)CC(C)(C)C2)C1c1cc(C(F)(F)F)cc(Cl)c1F` (stereo not drawn), for which the Emax result in the assay filed under Oryctolagus cuniculus [1] is “inactive”. In the assay listed under Oryctolagus cuniculus [2], the Activity result was “Dose-dependent effect” and the pD2 entry is “inactive”.
For the molecule `CC1=C(C(=O)OCc2ccccc2)C(c2cc(C(F)(F)F)cc(Cl)c2F)C2=C(CCC(C)(C)C2=O)N1` (stereo not drawn), in the assay filed under Oryctolagus cuniculus [1], the Emax entry was “inactive”. Moreover, in the assay filed under Oryctolagus cuniculus [2], the Activity entry is “Dose-dependent effect” and the pD2 result was “inactive”.
Consider `COC(=O)C1=C(C)NC2=C(C(=O)C(C)(C)CC2)C1c1cc(C(F)(F)F)cc(Cl)c1F` (stereo not drawn), for which the Emax in assay [3] was found to be 17.2%. Besides, in assay [4], the pD2 amounted to 4.94. Further, the results for the Activity result (in the assay listed under Oryctolagus cuniculus [2]; in assay [5]) were “Dose-dependent effect” and 17.19%, respectively.
Consider `CC1=C(C(=O)OCc2ccccc2)C(c2cc(C(F)(F)F)cc(Cl)c2F)C2=C(CC(C)(C)CC2=O)N1` (stereo not drawn), for which the Emax entry in the assay listed under Oryctolagus cuniculus [1] is “inactive”. In the assay filed under Oryctolagus cuniculus [2], the Activity result is “Dose-dependent effect” and the pD2 result was “inactive”.
For the molecule `CC1=C(C(=O)OC(C)(C)C)C(c2cc(C(F)(F)F)cc(Cl)c2F)C2=C(CCC(C)(C)C2=O)N1` (stereo not drawn), the Emax entry in the assay filed under Oryctolagus cuniculus [1] is “inactive”. In the assay filed under Oryctolagus cuniculus [2], the Activity entry was “Dose-dependent effect” and the pD2 entry is “inactive”.
As for `CCOC(=O)C1=C(C)NC2=C(C(=O)CC(C)(C)C2)C1c1cc(C(F)(F)F)cc(Cl)c1F` (stereo not drawn), in assay [3], the Emax was 22.8%. Besides, the pD2 in assay [4] worked out at 4.74. For the same molecule, the Activity entry in the assay filed under Oryctolagus cuniculus [2] was “Dose-dependent effect”.
`CC1=C(C(=O)OCC(C)C)C(c2cc(C(F)(F)F)cc(Cl)c2F)C2=C(CCC(C)(C)C2=O)N1` (stereo not drawn): the Emax result in the assay filed under Oryctolagus cuniculus [1] was “inactive”. In the assay listed under Oryctolagus cuniculus [2], the Activity result is “Dose-dependent effect” and the pD2 entry was “inactive”.
As for `CC1=C(C(=O)OCC(C)C)C(c2cc(C(F)(F)F)cc(Cl)c2F)C2=C(CC(C)(C)CC2=O)N1` (stereo not drawn), the Emax result in the assay filed under Oryctolagus cuniculus [1] is “inactive”. Moreover, in the assay listed under Oryctolagus cuniculus [2], the Activity entry is “Dose-dependent effect” and the pD2 result was “inactive”.
As for `COC(=O)C1=C(C)NC(C)=C(C(=O)OC)C1c1ccccc1[N+](=O)[O-]` [NIFEDIPINE], the Emax in assay [3] is 94%. In addition, the pD2 in assay [4] stood at 6.92. Moreover, the Activity result in the assay listed under Oryctolagus cuniculus [2] was “Dose-dependent effect”.
In the same order, the values of `COC(=O)C1=C(C)NC2=C(C(=O)CC(C)(C)C2)C1c1cc(C(F)(F)F)cc(Cl)c1F` (stereo not drawn) are 32.2%, 4.84 and “Dose-dependent effect”.
On to `CC1(C)CCC2=C(C1=O)C(c1cc(C(F)(F)F)cc(Cl)c1F)C1=C(COC1=O)N2` (stereo not drawn), for which, in the assay filed under Oryctolagus cuniculus [1], the Emax result is “inactive”. In the assay listed under Oryctolagus cuniculus [2], the Activity entry was “Dose-dependent effect” and the pD2 result is “inactive”. For the same molecule, in the assay listed under Oryctolagus cuniculus [6], the result was inactive.
With `C=CCOC(=O)C1=C(C)NC2=C(C(=O)C(C)(C)CC2)C1c1cc(C(F)(F)F)cc(Cl)c1F` (stereo not drawn), the Emax entry in the assay listed under Oryctolagus cuniculus [1] was “inactive”. In the assay listed under Oryctolagus cuniculus [2], the Activity entry was “Dose-dependent effect” and the pD2 result is “inactive”.
For `CC1(C)CC(=O)C2=C(C1)NC1=C(C(=O)OC1)C2c1cc(C(F)(F)F)cc(Cl)c1F` (stereo not drawn), the Emax entry in the assay listed under Oryctolagus cuniculus [1] was “inactive”. Besides, in the assay listed under Oryctolagus cuniculus [2], the Activity entry is “Dose-dependent effect” and the pD2 result was “inactive”.
Turning to `CC1=C(C(=O)OC(C)(C)C)C(c2cc(C(F)(F)F)cc(Cl)c2F)C2=C(CC(C)(C)CC2=O)N1` (stereo not drawn), in the assay listed under Oryctolagus cuniculus [1], the Emax entry is “inactive”. In the assay filed under Oryctolagus cuniculus [2], the Activity entry is “Dose-dependent effect” and the pD2 result was “inactive”.
For the molecule `COCCOC(=O)C1=C(C)NC2=C(C(=O)C(C)(C)CC2)C1c1cc(C(F)(F)F)cc(Cl)c1F` (stereo not drawn), the Emax in assay [3] amounted to 43.7%. The pD2 in assay [4] is given as 4.89. Besides, in the assay listed under Oryctolagus cuniculus [2], the Activity result was “Dose-dependent effect”.
Regarding `CCOC(=O)C1=C(C)NC2=C(C(=O)C(C)(C)CC2)C1c1cc(C(F)(F)F)cc(Cl)c1F` (stereo not drawn), the maximal response (Emax) in assay [3] stood at 23%. In assay [4], the pD2 came out at 5.06. Further, the Activity result in the assay listed under Oryctolagus cuniculus [2] is “Dose-dependent effect”.
In the same order, the values of `COCCOC(=O)C1=C(C)NC2=C(C(=O)CC(C)(C)C2)C1c1cc(C(F)(F)F)cc(Cl)c1F` (stereo not drawn) are 45%, 5.11 and “Dose-dependent effect”.

One may read the Emax as the maximal effect, on the per cent scale that the assay sets.

Source of the values: ChEMBL document CHEMBL1158354, “Condensed 1,4-dihydropyridines with various esters and their calcium channel antagonist activities” (2009).
